The results in this text go back to ChEMBL document CHEMBL3526129, “Species differences in tissue distribution and enzyme activities of arylacetamide deacetylase in human, rat, and mouse” (Drug Metab Dispos, 2012).

The structures appear in SMILES notation.

A short description of data set [1]: Intrinsic clearance in rat kidney microsome at 0.025 to 0.75 mM. The data set is classed as ADME. Conditions: kidney microsomes. In outline: (§1)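 Flutamide hydrolysis to FLU-1 in 100 mM potassium phosphate (pH 7.4) with 0.4 mg/ml microsomal protein. Flutamide was 0.025–0.75 mM, or 0.005–0.75 mM for human jejunum. Rodent microsomes were pooled from 3 male SD rats or 5 male C57BL/6J mice. CLint is Vmax/Km, or the initial slope when Km was high; for Hill fits, CLmax. Triplicate determinations.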

Data set [2] deals with T1, Arylacetamide deacetylase (Homo sapiens, UniProt P22760).
T1 sequence (P22760 whole entry): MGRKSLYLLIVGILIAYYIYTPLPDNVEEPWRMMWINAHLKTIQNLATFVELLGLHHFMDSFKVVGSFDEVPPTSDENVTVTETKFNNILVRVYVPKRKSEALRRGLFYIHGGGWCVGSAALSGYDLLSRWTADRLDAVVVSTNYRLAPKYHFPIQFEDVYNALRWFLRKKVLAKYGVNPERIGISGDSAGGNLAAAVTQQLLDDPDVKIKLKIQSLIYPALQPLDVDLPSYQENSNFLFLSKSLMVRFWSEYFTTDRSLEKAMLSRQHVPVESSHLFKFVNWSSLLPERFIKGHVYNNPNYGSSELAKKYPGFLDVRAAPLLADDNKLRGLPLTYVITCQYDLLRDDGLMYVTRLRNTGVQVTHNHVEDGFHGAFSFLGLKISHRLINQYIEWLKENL
In words: Inhibition of AADAC in human kidney microsome. In outline:
(§2)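 Flutamide hydrolysis to FLU-1 by pooled human jejunum (n = 10) or single-donor human renal microsomes at 0.4 mg/ml in 100 mM potassium phosphate (pH 7.4). Flutamide was 0.005–0.75 mM (jejunum) or 0.025–0.75 mM (kidney). Kinetics were fitted to the substrate inhibition equation, combined with Michaelis-Menten for jejunum. Triplicate determinations.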

In data set [3] the target is T1, Arylacetamide deacetylase. Briefly: Activity of AADAC in human kidney microsome. In kind it is ADME. Conditions: microsomes. The method in brief:
(§3)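 Hydrolase activity of tissue microsomes in 0.2 ml mixtures of 100 mM potassium phosphate (pH 7.4). Microsomal protein: 0.4 mg/ml for flutamide (0.025–0.75 mM) and phenacetin (0.05–4 mM); 0.5 mg/ml for rifampicin (0.005–1 mM). Products measured were FLU-1, p-phenetidine and 25-deacetylrifampicin, within linear ranges. Three independent experiments.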

The nature of data set [4]: Intrinsic clearance in mouse jejunum microsome at 0.005 to 0.75 mM. The data set is classed as ADME. Conditions: jejunum microsomes.
A short description of data set [5]: Intrinsic clearance in mouse kidney microsome at 0.025 to 0.75 mM. In kind it is ADME. Conditions: kidney microsomes. The method in brief: as §1
The target in data set [6] is T1, Arylacetamide deacetylase. Briefly: Activity of AADAC in human liver microsome. In kind it is ADME. Conditions: microsomes. In outline:
as §3
For orientation: Liver microsomes are a subcellular fraction often used to study metabolism.

The target in data set [7] is T2, Arylacetamide deacetylase (Mus musculus, UniProt Q99PG0).
T2 sequence (Q99PG0 whole entry): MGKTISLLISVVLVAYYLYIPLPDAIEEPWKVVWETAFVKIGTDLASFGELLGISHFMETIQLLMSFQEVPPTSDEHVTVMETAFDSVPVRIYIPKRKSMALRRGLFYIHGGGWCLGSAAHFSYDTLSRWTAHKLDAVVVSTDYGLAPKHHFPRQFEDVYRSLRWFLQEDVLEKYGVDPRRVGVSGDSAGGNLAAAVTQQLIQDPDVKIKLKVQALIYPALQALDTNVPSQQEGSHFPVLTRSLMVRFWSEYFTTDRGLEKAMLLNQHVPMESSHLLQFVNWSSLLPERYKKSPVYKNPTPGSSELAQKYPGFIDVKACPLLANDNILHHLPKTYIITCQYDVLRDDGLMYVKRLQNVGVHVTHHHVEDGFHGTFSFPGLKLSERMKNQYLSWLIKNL
In words: Activity of AADAC in mouse lung microsome. The data set is classed as ADME. Conditions: microsomes. In outline:
as §3

Data set [8] can be described thus: Intrinsic clearance in rat jejunum microsome at 0.005 to 0.75 mM. Conditions: jejunum microsomes. The data set is classed as ADME.
Data set [9] can be described thus: Intrinsic clearance in human jejunum microsome at 0.005 to 0.75 mM. Conditions: jejunum microsomes. The data set is classed as ADME. The method in brief:
as §1

Data set [10] addresses T1, Arylacetamide deacetylase. In words: Activity of AADAC in human jejunum microsome. In kind it is ADME. Conditions: microsomes. The method in brief:
as §3

The nature of data set [11]: Intrinsic clearance in mouse Liver microsome at 0.025 to 0.75 mM. In kind it is ADME. Conditions: liver microsomes, read-out: CLH. In outline: as §1
For data set [12], the target named is T1, Arylacetamide deacetylase. In words: Inhibition of AADAC in human jejunum microsome. The method in brief: as §2
The nature of data set [13]: Intrinsic clearance in rat lung microsome at 0.025 to 0.75 mM. In kind it is ADME. Conditions: lung microsomes. The method in brief:
as §1

Data set [14] in a line: Intrinsic clearance in rat Liver microsome at 0.025 to 0.75 mM. In kind it is ADME. Conditions: liver microsomes, read-out: CLH. In outline: as §1
The nature of data set [15]: Intrinsic clearance in human kidney microsome at 0.025 to 0.75 mM. In kind it is ADME. Conditions: kidney microsomes. In outline: as §1
Data set [16] is described as follows: Intrinsic clearance in human Liver microsome at 0.025 to 0.75 mM. Conditions: liver microsomes, read-out: CLH. The data set is classed as ADME. The method in brief:
as §1

As to `CC(C)C(=O)Nc1ccc([N+](=O)[O-])c(C(F)(F)F)c1` [FLUTAMIDE], the microsomal CLint at up to 750 µM in data set [1] came to 0.2 µL/min/mg; in data set [4], 0.2 µL/min/mg; in data set [5], 0.6 µL/min/mg; in data set [8] it was 0.2 µL/min/mg; in [9] it was 12.9 µL/min/mg; in [11], 1.2 µL/min/mg. Further, the microsomal CLint at up to 750 µM was determined as 0.1 µL/min/mg in data set [13], 1.4 µL/min/mg in data set [14], 1.2 µL/min/mg in data set [15] and 1.8 µL/min/mg in [16]. In addition, the inhibition constant Ki in [2] is 0.6 µM; in data set [12] it was 14 µM. Besides, the S50 came out at 2.1 mM in data set [3] and 0.2 mM in [10]. The results for the Vmax in data set [6] and in [7] were 1.9 nmol/min/mg and 0 nmol/min/mg, respectively.

Usually Ki stands for the dissociation constant of the complex between target and ligand, obtained from inhibition or displacement. In general, Vmax refers to the rate approached at saturating substrate.
